Measured values taken from ChEMBL document CHEMBL5705890, “Antitumor activity of an allosteric inhibitor of centromere-associated protein-E” (Proc Natl Acad Sci U S A, 2010).

Legend:
Type in all cases: functional
EKVX = assay: Anticancer activity against human EKVX cells assessed as cell growth inhibition measured after 72 hrs by DAPI staining based analysis
Procedure, shortened: (§1)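 Cells seeded, DAPI-stained DNA content of fixed cells read by imaging 24 h after seeding (T0), and again after a further 72 h exposure to a range of drug concentrations (T72). T72 values were normalized to T0. Curve fits gave the concentration producing 50% growth inhibition relative to T0 and Ymax (GI50).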

HT-29 = assay: Anticancer activity against human HT-29 cells assessed as cell doubling measured for 72 hrs by DAPI staining based analysis
CAKI-2 = assay: Anticancer activity against human CAKI-2 cells assessed as cell growth inhibition measured after 72 hrs by DAPI staining based analysis
Procedure, shortened: (§2)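 Cells were seeded, and DNA content at 24 h after seeding (T0) was read by imaging of fixed, DAPI-stained cells. Cells were then exposed to a range of drug concentrations for a further 72 h (T72) and DNA content was read again. T72 values were normalized to T0, and GI50 was taken from curve fits as the concentration giving 50% growth inhibition relative to T0 and Ymax.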

U-251 = assay: Anticancer activity against human U-251 cells assessed as cell growth inhibition measured after 72 hrs by DAPI staining based analysis
SH-4 = assay: Anticancer activity against human SH-4 cells assessed as cell doubling measured for 72 hrs by DAPI staining based analysis
SW684 = assay: Anticancer activity against human SW684 cells assessed as cell growth inhibition measured after 72 hrs by DAPI staining based analysis
BeWo = assay: Anticancer activity against human BeWo cells assessed as cell growth inhibition measured after 72 hrs by DAPI staining based analysis; procedure, shortened: as §2
[1] = Anticancer activity against human MJ cells assessed as cell doubling measured for 72 hrs by DAPI staining based analysis
Detroit 562 [2] = assay: Anticancer activity against human Detroit 562 cells assessed as cell growth inhibition measured after 72 hrs by DAPI staining based analysis; procedure, shortened: as §1
SF-268 = assay: Anticancer activity against human SF-268 cells assessed as cell growth inhibition measured after 72 hrs by DAPI staining based analysis
SW-403 = assay: Anticancer activity against human SW403 cells assessed as cell doubling measured for 72 hrs by DAPI staining based analysis
DLD-1 = assay: Anticancer activity against human DLD-1 cells assessed as cell growth inhibition measured after 72 hrs by DAPI staining based analysis; procedure, shortened: as §1
SiHa = assay: Anticancer activity against human SiHa cells assessed as cell doubling measured for 72 hrs by DAPI staining based analysis
T-24 = assay: Anticancer activity against human T24 cells assessed as cell doubling measured for 72 hrs by DAPI staining based analysis
SCC-9 = assay: Anticancer activity against human SCC-9 cells assessed as cell growth inhibition measured after 72 hrs by DAPI staining based analysis
LNCaP = assay: Anticancer activity against human LNCaP cells assessed as cell growth inhibition measured after 72 hrs by DAPI staining based analysis
SNU-16 = assay: Anticancer activity against human SNU-16 cells assessed as cell growth inhibition measured after 72 hrs by DAPI staining based analysis
H4 = assay: Anticancer activity against human H4 cells assessed as cell doubling measured for 72 hrs by DAPI staining based analysis
A549 = assay: Anticancer activity against human A549 cells assessed as cell doubling measured for 72 hrs by DAPI staining based analysis
Detroit 562 [3] = assay: Anticancer activity against human Detroit 562 cells assessed as cell doubling measured for 72 hrs by DAPI staining based analysis
FaDu = assay: Anticancer activity against human FaDu cells assessed as cell growth inhibition measured after 72 hrs by DAPI staining based analysis; procedure, shortened: as §1
G-401 = assay: Anticancer activity against human G-401 cells assessed as cell growth inhibition measured after 72 hrs by DAPI staining based analysis; procedure, shortened: as §1
T84 = assay: Anticancer activity against human T84 cells assessed as cell doubling measured for 72 hrs by DAPI staining based analysis
SNU1 = assay: Anticancer activity against human SNU1 cells assessed as cell doubling measured for 72 hrs by DAPI staining based analysis
SW-620 = assay: Anticancer activity against human SW620 cells assessed as cell doubling measured for 72 hrs by DAPI staining based analysis
NCI-H209 = assay: Anticancer activity against human NCI-H209 cells assessed as cell doubling measured for 72 hrs by DAPI staining based analysis
G-402 = assay: Anticancer activity against human G-402 cells assessed as cell growth inhibition measured after 72 hrs by DAPI staining based analysis; procedure, shortened: as §1
SW948 = assay: Anticancer activity against human SW948 cells assessed as cell growth inhibition measured after 72 hrs by DAPI staining based analysis
RL95-2 = assay: Anticancer activity against human RL95-2 cells assessed as cell growth inhibition measured after 72 hrs by DAPI staining based analysis
DU-4475 = assay: Anticancer activity against human DU-4475 cells assessed as cell growth inhibition measured after 72 hrs by DAPI staining based analysis; procedure, shortened: as §1
OV-90 = assay: Anticancer activity against human OV-90 cells assessed as cell growth inhibition measured after 72 hrs by DAPI staining based analysis
UACC-257 = assay: Anticancer activity against human UACC-257 cells assessed as cell growth inhibition measured after 72 hrs by DAPI staining based analysis
[4] = Anticancer activity against human BM-1604 cells assessed as cell doubling measured for 72 hrs by DAPI staining based analysis
[5] = Anticancer activity against human COLO-704 cells assessed as cell growth inhibition measured after 72 hrs by DAPI staining based analysis; procedure, shortened: as §1
A-375 = assay: Anticancer activity against human A-375 cells assessed as cell growth inhibition measured after 72 hrs by DAPI staining based analysis
Procedure, shortened: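 Cells were seeded and, after 24 h, DNA content was read as T0. Cells were then exposed to varying drug concentrations for a further 72 h (T72). Fixed cells were DAPI-stained and DNA content measured by automated imaging. T72 values were normalized to T0. GI50 is the concentration giving 50% growth inhibition between T0 and Ymax, obtained by curve fitting.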

CRO-AP2 = assay: Anticancer activity against human CRO-AP2 cells assessed as cell doubling measured for 72 hrs by DAPI staining based analysis
MCF-10A = assay: Anticancer activity against human MCF-10A cells assessed as cell doubling measured for 72 hrs by DAPI staining based analysis
TK-10 = assay: Anticancer activity against human TK-10 cells assessed as cell doubling measured for 72 hrs by DAPI staining based analysis
[6] = Antitumor activity against human MV-522 cells in xenograft model assessed as difference between median time to endpoint time of treated versus control group at 125 mg/kg
UMUC3 = assay: Anticancer activity against human UM-UC-3 cells assessed as cell growth inhibition measured after 72 hrs by DAPI staining based analysis
HCC1954 = assay: Anticancer activity against human HCC1954 cells assessed as cell growth inhibition measured after 72 hrs by DAPI staining based analysis; procedure, shortened: as §1
SW1463 = assay: Anticancer activity against human SW1463 cells assessed as cell growth inhibition measured after 72 hrs by DAPI staining based analysis

## CC(C)Oc1ccc(C(=O)N[C@H](CNC(=O)CN(C)C)Cc2ccc(-c3cn4cccc([C@H](C)O)c4n3)cc2)cc1Cl [GSK-923295A]
EKVX
  GI50: 28 nM
HT-29
  Activity: 4.33
CAKI-2
  GI50: 25 nM
U-251
  GI50: 26 nM
SH-4
  Activity: 3.12
SW684
  GI50: 5020 nM
BeWo
  GI50: 26 nM
[1]
  Activity: 3.39
Detroit 562 [2]
  GI50: 35 nM
SF-268
  GI50: 26 nM
SW-403
  Activity: 1.12
DLD-1
  GI50: 60 nM
SiHa
  Activity: 2.36
T-24
  Activity: 1.57
SCC-9
  GI50: 24 nM
LNCaP
  GI50: 76 nM
SNU-16
  GI50: 18 nM
H4
  Activity: 2.64
A549
  Activity: 3.53
Detroit 562 [3]
  Activity: 2.52
FaDu
  GI50: 32 nM
G-401
  GI50: 26 nM
T84
  Activity: 2.77
SNU1
  Activity: 2.64
SW-620
  Activity: 2.91
NCI-H209
  Activity: 1.12
G-402
  GI50: 31 nM
SW948
  GI50: 98 nM
RL95-2
  GI50: 49 nM
DU-4475
  GI50: 147 nM
OV-90
  GI50: 61 nM
UACC-257
  GI50: 32 nM
[4]
  Activity: 2.38
[5]
  GI50: 69 nM
A-375
  GI50: 26 nM
CRO-AP2
  Activity: 2.92
MCF-10A
  Activity: 3.87
TK-10
  Activity: 1.94
[6]
  Time: 26.3 days
UMUC3
  GI50: 23 nM
HCC1954
  GI50: 18 nM
SW1463
  GI50: 31 nM
